Columns and labels:
[1] = Cytotoxicity against human MCF10A cells assessed as reduction in cell viability at 50 uM incubated for 4 days by MTT assay; type: cell-based, MCF-10A
In short: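 Non-tumorigenic human mammary epithelial MCF-10A cells were exposed to compounds for 4 days. Viability was read by MTT reduction and expressed as percent viable cells.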

PANC-1 = test: Antiproliferative activity against human PANC1 cells assessed as growth inhibition incubated for 48 hrs by MTT assay; type: functional; conditions: PANC-1, 48 h
In short: (§1)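 MTT viability assay run on four human cancer lines: A549 (lung), MCF-7 (breast), Panc-1 (pancreatic) and HT29 (colon). GI50 derived per cell line from the MTT readout, following a previously reported protocol.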

A549 = test: Antiproliferative activity against human A549 cells assessed as growth inhibition incubated for 48 hrs by MTT assay; type: functional; conditions: A549, 48 h; in short: as §1
MCF7 [2] = test: Antiproliferative activity against human MCF7 cells assessed as growth inhibition incubated for 48 hrs by MTT assay; type: functional; conditions: MCF7, 48 h; in short: as §1
HT-29 = test: Antiproliferative activity against human HT-29 cells assessed as growth inhibition incubated for 48 hrs by MTT assay; type: functional; conditions: HT-29, 48 h; in short: as §1
MCF7 [3] = test: Induction of apoptosis in human MCF7 cells assessed as activation of caspase-3 level incubated for 24 hrs by enzyme assay relative to control; type: functional
In short: (§2)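 MCF-7 breast cells (ATCC) were grown in RPMI 1640 with 10% FBS at 37 °C, then treated with compounds. Active caspase-3, -8 or -9 protein was quantified (pg/mL) and expressed as fold over untreated control cells.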

MCF7 [4] = test: Induction of apoptosis in human MCF7 cells assessed as activation of caspase-9 level incubated for 24 hrs by enzyme assay relative to control; type: functional; in short: as §2
MCF7 [5] = test: Induction of apoptosis in human MCF7 cells assessed as activation of cytochrome C level incubated for 24 hrs by enzyme assay relative to control; type: functional
In short: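 MCF-7 cells (ATCC) were cultured in RPMI 1640 plus 10% fetal bovine serum at 37 °C and stimulated with compounds. Cytochrome C level was measured and reported as fold over untreated control.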

MCF7 [6] = test: Induction of apoptosis in human MCF7 cells assessed as increase in Bax level incubated for 24 hrs by RT-PCR relative to control; type: functional
MCF7 [7] = test: Induction of apoptosis in human MCF7 cells assessed as activation of caspase-8 level incubated for 24 hrs by enzyme assay relative to control; type: functional; in short: as §2
MCF7 [8] = test: Induction of apoptosis in human MCF7 cells assessed as decrease in Bcl2 level incubated for 24 hrs by RT-PCR relative to control; type: functional
MCF7 [9] = test: Cell cycle arrest in human MCF7 cells assessed as accumulation in S phase incubated for 24 hrs by annexin-V FITC and propidium iodide staining based flow cytometry analysis (reference value: 37.42 %); type: functional
MCF7 [10] = test: Cell cycle arrest in human MCF7 cells assessed as accumulation in pre G phase incubated for 24 hrs by annexin-V FITC and propidium iodide staining based flow cytometry analysis (reference value: 1.93 %); type: functional
MCF7 [11] = test: Cell cycle arrest in human MCF7 cells assessed as accumulation in G2/M phase incubated for 24 hrs by annexin-V FITC and propidium iodide staining based flow cytometry analysis (reference value: 8.87 %); type: functional
MCF7 [12] = test: Cell cycle arrest in human MCF7 cells assessed as accumulation in G0/G1 phase incubated for 24 hrs by annexin-V FITC and propidium iodide staining based flow cytometry analysis (reference value: 53.71 %); type: functional
MCF7 [13] = test: Induction of apoptosis in human MCF7 cells assessed as necrotic cells at 0 to 8 umol/L incubated for 24 hrs by annexin-V FITC and propidium iodide staining based flow cytometry analysis (reference value: 0.68 %); type: functional
In short: (§3)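 MCF-7 cells were stained with annexin-V-FITC and propidium iodide and analysed by flow cytometry. Cells were classed as early apoptotic, late apoptotic or necrotic.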

MCF7 [14] = test: Induction of apoptosis in human MCF7 cells assessed as late apoptotic cells at 0 to 8 umol/L incubated for 24 hrs by annexin-V FITC and propidium iodide staining based flow cytometry analysis (reference value: 0.37%); type: functional; in short: as §3
MCF7 [15] = test: Induction of apoptosis in human MCF7 cells assessed as early apoptotic cells at 0 to 8 umol/L incubated for 24 hrs by annexin-V FITC and propidium iodide staining based flow cytometry analysis (reference value: 0.88 %); type: functional; in short: as §3

SMILES | GI50 (PANC-1) | GI50 (A549) | GI50 (MCF7 [2]) | GI50 (HT-29) | viability at 96 h, 50 µM [1] | fold change (FC) (MCF7 [3]) | fold change (FC) (MCF7 [4]) | fold change (FC) (MCF7 [5]) | fold change (FC) (MCF7 [6]) | fold change (FC) (MCF7 [7]) | fold change (FC) (MCF7 [8]) | Activity (MCF7 [9]) | Activity (MCF7 [10]) | Activity (MCF7 [11]) | Activity (MCF7 [12]) | Activity (MCF7 [13]) | Activity (MCF7 [14]) | Activity (MCF7 [15])
Cc1c(C(=O)NCCc2ccc(N(C)C)cc2)oc2ccc(Cl)cc12 | 6.6 µM | 6.9 µM | 6.8 µM | 6.9 µM | 90% |  |  |  |  |  |  |  |  |  |  |  |  | 
CCc1c(C(=O)N2CCN(c3ccccc3)CC2)oc2ccc(Cl)cc12 | 13.8 µM | 14.7 µM | 13.6 µM | 13.8 µM | 82% |  |  |  |  |  |  |  |  |  |  |  |  | 
Cc1c(C(=O)N2CCC(Cc3ccccc3)CC2)oc2ccc(Cl)cc12 | 18.6 µM | 15.4 µM | 16.4 µM | 16.9 µM | 96% |  |  |  |  |  |  |  |  |  |  |  |  | 
CCc1c(C(=O)N2CCC(Cc3ccccc3)CC2)oc2ccc(Cl)cc12 | 33.7 µM | 27.9 µM | 26.5 µM | 27.8 µM | 90% |  |  |  |  |  |  |  |  |  |  |  |  | 
CCc1c(C(=O)NCCc2ccccc2)oc2ccc(Cl)cc12 | 8.3 µM | 6 µM | 7.5 µM | 7.7 µM | 89% |  |  |  |  |  |  |  |  |  |  |  |  | 
Cc1c(C(=O)NCCc2ccccc2)oc2ccc(Cl)cc12 | 12.5 µM | 11.4 µM | 12.9 µM | 12.2 µM | 87% |  |  |  |  |  |  |  |  |  |  |  |  | 
Cc1c(C(=O)N2CCN(c3ccccc3)CC2)oc2ccc(Cl)cc12 | 36 µM | 29.5 µM | 35.4 µM | 34.7 µM | 92% |  |  |  |  |  |  |  |  |  |  |  |  | 

Now those with a lower GI50 (PANC-1), led by results:

GI50 (PANC-1) | GI50 (A549) | GI50 (MCF7 [2]) | GI50 (HT-29) | SMILES | viability at 96 h, 50 µM [1] | fold change (FC) (MCF7 [3]) | fold change (FC) (MCF7 [4]) | fold change (FC) (MCF7 [5]) | fold change (FC) (MCF7 [6]) | fold change (FC) (MCF7 [7]) | fold change (FC) (MCF7 [8]) | Activity (MCF7 [9]) | Activity (MCF7 [10]) | Activity (MCF7 [11]) | Activity (MCF7 [12]) | Activity (MCF7 [13]) | Activity (MCF7 [14]) | Activity (MCF7 [15])
5.6 µM | 4.9 µM | 4.4 µM | 5.4 µM | CCc1c(C(=O)NCCc2ccc(N3CCCC3)cc2)oc2ccc(Cl)cc12 | 89% | 5.17 |  |  |  |  |  |  |  |  |  |  |  | 
5.5 µM | 4.8 µM | 4.7 µM | 6.5 µM | CCc1c(C(=O)NCCc2ccc(N(C)C)cc2)oc2ccc(Cl)cc12 | 85% | 3.87 |  |  |  |  |  |  |  |  |  |  |  | 
4.8 µM | 5.2 µM | 4.9 µM | 4.9 µM | Cc1c(C(=O)NCCc2ccc(N3CCCC3)cc2)oc2ccc(Cl)cc12 | 89% |  |  |  |  |  |  |  |  |  |  |  |  | 
4.6 µM | 4.5 µM | 3.6 µM | 4.8 µM | CCc1c(C(=O)NCCc2ccc(N3CCCCC3)cc2)oc2ccc(Cl)cc12 | 82% | 5.71 |  |  |  |  |  |  |  |  |  |  |  | 
4.1 µM | 4.4 µM | 4.9 µM | 4.9 µM | Cc1c(C(=O)NCCc2ccc(N3CCCCC3)cc2)oc2ccc(Cl)cc12 | 79% | 4.83 |  |  |  |  |  |  |  |  |  |  |  | 
3.3 µM | 3.5 µM | 3.1 µM | 3.9 µM | Cc1c(C(=O)NCCc2ccc(N3CCOCC3)cc2)oc2ccc(Cl)cc12 | 84% | 5.9 | 13.58 | 11.26 | 19.7 | 5.23 | 2.56 |  |  |  |  |  |  | 
1.41 µM | 1.21 µM | 0.9 µM | 1.01 µM | COc1cccc2c1C(=O)c1c(O)c3c(c(O)c1C2=O)C[C@@](O)(C(=O)CO)C[C@@H]3O[C@H]1C[C@H](N)[C@H](O)[C@H](C)O1 [DOXORUBICIN] |  | 7.66 | 17.4 | 13.13 | 33.42 | 10.07 | 5.1 |  | 22.17% |  |  |  |  | 
1.3 µM | 1.8 µM | 0.7 µM | 1.6 µM | CCc1c(C(=O)NCCc2ccc(N3CCOCC3)cc2)oc2ccc(Cl)cc12 | 91% | 8.1 | 15.98 | 16.83 | 34.46 | 9.64 | 5.77 | 31.49% | 34.29% | 43.96% | 24.53% | 2.29% | 23.08% | 8.92%

Source: ChEMBL document CHEMBL4393716, “5-Chlorobenzofuran-2-carboxamides: From allosteric CB1 modulators to potential apoptotic antitumor agents” (Eur J Med Chem, 2019)
